Source: ChEMBL document CHEMBL4823260, “From High-Throughput Screening to Target Validation: Benzo[d]isothiazoles as Potent and Selective Agonists of Human Transient Receptor Potential Cation Channel Subfamily M Member 5 Possessing In Vivo Gastrointestinal Prokinetic Activity in Rodents” (J Med Chem, 2021)

How the values were obtained:
[1] = molecular target: T1, Transient receptor potential cation channel subfamily M member 5 (Homo sapiens, UniProt Q9NZQ8); test: Agonist activity at human TRPM5 expressed in CHO-K1 cells maintained at 80 mV final holding potential by syncroPatch assay; format: cell-based
T1 sequence (Q9NZQ8 whole entry): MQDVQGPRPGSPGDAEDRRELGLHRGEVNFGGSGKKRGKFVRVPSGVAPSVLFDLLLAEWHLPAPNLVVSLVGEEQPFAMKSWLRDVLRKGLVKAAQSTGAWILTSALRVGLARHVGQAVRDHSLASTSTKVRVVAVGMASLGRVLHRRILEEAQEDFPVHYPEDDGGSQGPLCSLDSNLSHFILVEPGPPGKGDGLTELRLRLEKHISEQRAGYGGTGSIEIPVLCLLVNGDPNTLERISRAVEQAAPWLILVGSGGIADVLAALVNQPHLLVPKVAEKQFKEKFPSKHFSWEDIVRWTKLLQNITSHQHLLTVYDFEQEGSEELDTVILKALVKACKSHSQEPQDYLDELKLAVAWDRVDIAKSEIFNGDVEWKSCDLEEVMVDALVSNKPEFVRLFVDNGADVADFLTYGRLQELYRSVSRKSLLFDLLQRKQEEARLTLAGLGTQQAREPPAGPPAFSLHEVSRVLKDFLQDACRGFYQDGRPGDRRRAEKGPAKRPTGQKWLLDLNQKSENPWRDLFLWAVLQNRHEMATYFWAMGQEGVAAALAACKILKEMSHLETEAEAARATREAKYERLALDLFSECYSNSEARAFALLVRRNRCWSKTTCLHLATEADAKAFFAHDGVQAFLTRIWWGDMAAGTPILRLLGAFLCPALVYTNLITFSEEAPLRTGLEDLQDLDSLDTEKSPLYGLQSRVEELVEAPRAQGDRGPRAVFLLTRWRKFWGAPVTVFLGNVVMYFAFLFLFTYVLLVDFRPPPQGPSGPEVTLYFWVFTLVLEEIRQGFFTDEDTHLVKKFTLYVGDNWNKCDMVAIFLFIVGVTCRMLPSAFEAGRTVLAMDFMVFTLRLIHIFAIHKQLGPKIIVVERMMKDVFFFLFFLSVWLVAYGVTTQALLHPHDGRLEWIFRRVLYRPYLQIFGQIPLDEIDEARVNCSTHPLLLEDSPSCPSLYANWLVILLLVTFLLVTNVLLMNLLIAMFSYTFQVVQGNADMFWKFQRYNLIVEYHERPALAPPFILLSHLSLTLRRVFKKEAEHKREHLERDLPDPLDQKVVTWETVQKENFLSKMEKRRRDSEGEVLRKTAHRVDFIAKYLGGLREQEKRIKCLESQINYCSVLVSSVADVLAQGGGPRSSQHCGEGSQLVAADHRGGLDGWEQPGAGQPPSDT
In short: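 SyncroPatch 384 whole-cell recording at rt on CHO-K1 cells stably expressing human or mouse TRPM5. Intracellular solution had 2 mM Na-ATP and 5 μM free Ca2+. Cumulative doses 0.03–31.6 μM in 0.5% DMSO, 150 s each after 180 s vehicle. Current measured at the end of the +80 mV step, normalized to vehicle; pEC50 is the mean of ≥2 independent experiments.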

[2] = Intrinsic clearance in human liver microsomes assessed per mg protein incubated up to 30 mins in presence of NADPH by LC-MS/MS analysis; format: ADME, Microsome
[3] = Intrinsic clearance in mouse liver microsomes assessed per mg protein incubated up to 30 mins in presence of NADPH by LC-MS/MS analysis; format: ADME, Microsome

CCN(Cc1ncc(Cl)n1C)c1ccc2sncc2c1
EC50 [1]: 468 nM

Fc1cc2cnsc2cc1NCc1ncc(Cl)s1
EC50 [1]: 28.8 nM

Cn1c(Cl)cnc1CNc1cc2sncc2cc1Cl
EC50 [1]: 11.2 nM

CC(C)c1cnc(CNc2ccc3sncc3c2)s1
EC50 [1]: > 31600 nM

Clc1cnc(CNc2cc(Cl)c3sncc3c2)s1
microsomal CLint [2]: 150 µL/min/mg | microsomal CLint [3]: 221 µL/min/mg | EC50 [1]: > 31600 nM

CN(Cc1ncc(Cl)n1C)c1ccc2cnsc2c1
EC50 [1]: 85.1 nM

N#Cc1ccc(CNc2ccc3sncc3c2)s1
EC50 [1]: > 31600 nM

Cn1c(CNc2ccc(Cl)cc2)nc2ccccc21
EC50 [1]: > 31600 nM

Cc1c(NCc2ncc(Cl)s2)ccc2sncc12
microsomal CLint [2]: 178 µL/min/mg | microsomal CLint [3]: 508 µL/min/mg | EC50 [1]: 1740 nM

CCN(Cc1ncc(Cl)n1C)c1ccc(Br)cc1
EC50 [1]: 5130 nM

FC(F)(F)c1cnc(CNc2ccc3sncc3c2)s1
EC50 [1]: 490 nM

Cc1nnc(CNc2ccc3sncc3c2)s1
EC50 [1]: 19100 nM

Cc1cc2cnsc2cc1NCc1ncc(Cl)n1C
EC50 [1]: 38 nM

Cn1c(Cl)ccc1CNc1ccc2sncc2c1
EC50 [1]: > 31600 nM

Clc1cnc(CNc2ccc3sncc3n2)s1
microsomal CLint [2]: 172 µL/min/mg | microsomal CLint [3]: 421 µL/min/mg | EC50 [1]: 1170 nM

Cn1nc(CNc2ccc3sncc3c2)cc1C(F)(F)F
EC50 [1]: > 31600 nM

Cn1ccnc1CNc1ccc(Cl)cc1OCCC(F)(F)F
EC50 [1]: 2510 nM

Clc1cnc(CNc2cc3cnsc3cn2)s1
microsomal CLint [2]: 155 µL/min/mg | microsomal CLint [3]: 93 µL/min/mg | EC50 [1]: 468 nM

Cn1c(Cl)cnc1CNc1cc2sncc2cc1F
EC50 [1]: 102 nM

Cn1c(Cl)cnc1CN(Cc1ccccc1)c1ccc2sncc2c1
EC50 [1]: > 31600 nM

Cc1csc(CNc2ccc3sncc3c2)n1
EC50 [1]: > 31600 nM

Cn1c(Cl)cnc1CNc1ccc2[nH]cnc2c1
EC50 [1]: > 31600 nM

Cn1c(Cl)cnc1CNc1ccc2scnc2c1
EC50 [1]: 13500 nM

Cn1c(Cl)cnc1CNc1ccc2cnsc2c1
EC50 [1]: 295 nM

Cc1cc2sncc2cc1NCc1ncc(Cl)s1
microsomal CLint [2]: 157 µL/min/mg | microsomal CLint [3]: 148 µL/min/mg | EC50 [1]: 38.9 nM

c1ccc2sc(CNc3ccc4sncc4c3)nc2c1
EC50 [1]: > 31600 nM

COc1ccc(N(C)Cc2ncc(Cl)n2C)cc1OC
EC50 [1]: > 31600 nM

Clc1cnc(CNc2ccc3sncc3c2Cl)s1
microsomal CLint [2]: 174 µL/min/mg | microsomal CLint [3]: 258 µL/min/mg | EC50 [1]: 1580 nM

Cc1cc2sncc2cc1N(C)Cc1ncc(Cl)s1
microsomal CLint [2]: 562 µL/min/mg | microsomal CLint [3]: 748 µL/min/mg | EC50 [1]: 5250 nM

Cn1c(Cl)cnc1CNc1ccc2ocnc2c1
EC50 [1]: 16200 nM

Clc1cnc(CNc2ccc3sncc3c2)[nH]1
EC50 [1]: > 31600 nM

Clc1cnc(COc2ccc3sncc3c2)s1
microsomal CLint [2]: 157 µL/min/mg | microsomal CLint [3]: 763 µL/min/mg | EC50 [1]: 832 nM

CN(Cc1ncc(Cl)n1C)c1ccc2sncc2c1
EC50 [1]: 158 nM

Cc1cnc(CNc2ccc3sncc3c2)s1
EC50 [1]: 575 nM

CN(Cc1ncc(Cl)s1)c1cc2cnsc2cc1Cl
EC50 [1]: 1620 nM

Cn1c(Cl)cnc1CNc1ccc2c(c1)nnn2C
EC50 [1]: > 31600 nM

Cn1ccnc1CNc1ccc2sncc2c1
EC50 [1]: 5130 nM

Cn1c(Cl)cnc1CN1CC(CO)Cc2cccc(F)c21 (configuration not stated)
EC50 [1]: 5010 nM

CC(C)(Nc1ccc2sncc2c1)c1ncc(Cl)s1
microsomal CLint [2]: 173 µL/min/mg | microsomal CLint [3]: 250 µL/min/mg | EC50 [1]: > 31600 nM

Cc1nc(CNc2ccc3sncc3c2)sc1C
EC50 [1]: > 31600 nM

Cc1cc(NCc2ncc(Cl)s2)cc2cnsc12
microsomal CLint [2]: 169 µL/min/mg | microsomal CLint [3]: 434 µL/min/mg | EC50 [1]: > 31600 nM

CC(C)N(Cc1ncc(Cl)n1C)c1ccc2sncc2c1
EC50 [1]: 5130 nM

O=C(Nc1ccc2sncc2c1)c1ncc(Cl)s1
EC50 [1]: > 31600 nM

Fc1cc2sncc2cc1NCc1ncc(Cl)s1
microsomal CLint [2]: 142 µL/min/mg | microsomal CLint [3]: 312 µL/min/mg | EC50 [1]: 97.7 nM

Clc1cnc(CNc2cccc3cnsc23)s1
EC50 [1]: 1450 nM

CC(=O)N(Cc1ncc(Cl)n1C)c1ccc2sncc2c1
EC50 [1]: > 31600 nM

Cn1c(Cl)cnc1CNc1ccc2c(cnn2C)c1
EC50 [1]: 5250 nM

Clc1ccc(CNc2ccc3sncc3c2)s1
EC50 [1]: 2750 nM

Fc1cc(NCc2ncc(Cl)s2)cc2cnsc12
microsomal CLint [2]: 202 µL/min/mg | microsomal CLint [3]: 612 µL/min/mg | EC50 [1]: 1380 nM

Fc1c(NCc2ncc(Cl)s2)ccc2sncc12
microsomal CLint [2]: 247 µL/min/mg | microsomal CLint [3]: 448 µL/min/mg | EC50 [1]: 933 nM

Clc1snnc1CNc1ccc2sncc2c1
EC50 [1]: 5250 nM

Cn1c(Cl)cnc1CN(CC1CCCCC1)c1ccc2sncc2c1
EC50 [1]: > 31600 nM

CC(Nc1ccc2sncc2c1)c1ncc(Cl)s1 (configuration not stated)
EC50 [1]: 7590 nM

Cn1c(Cl)cnc1CN1CCc2ccccc21
EC50 [1]: 22900 nM

CN(Cc1ncc(Cl)s1)c1ccc2sncc2c1
EC50 [1]: 447 nM

Clc1cnc(CNc2cc3cnsc3cc2Cl)s1
microsomal CLint [2]: 149 µL/min/mg | microsomal CLint [3]: 527 µL/min/mg | EC50 [1]: 24.5 nM

Clc1cnc(CNc2cnc3sncc3c2)s1
microsomal CLint [2]: 84 µL/min/mg | microsomal CLint [3]: 163 µL/min/mg | EC50 [1]: 6610 nM

Cc1cc2cnsc2cc1NCc1ncc(Cl)s1
EC50 [1]: 17.8 nM

Cn1c(Cl)cnc1CNc1ccc2oncc2c1
EC50 [1]: 3020 nM

CN(Cc1ncc(Cl)s1)c1cc2cnsc2cc1F
EC50 [1]: 2820 nM

c1csc(CNc2ccc3sncc3c2)n1
EC50 [1]: 4680 nM

Clc1cnc(CNc2cccc3sncc23)s1
EC50 [1]: > 31600 nM

CN(Cc1ncc(Cl)n1C)c1cc2sncc2cc1Cl
EC50 [1]: 309 nM

Cn1c(Cl)cnc1CNc1ccc2[nH]ncc2c1
EC50 [1]: 6030 nM

Cn1c(CNc2ccc3sncc3c2)nc(Cl)c1Cl
EC50 [1]: > 31600 nM

Cn1c(Cl)cnc1CN(CC1CC1)c1ccc2sncc2c1
EC50 [1]: 158 nM

Cn1c(Br)cnc1CNc1ccc2sncc2c1
EC50 [1]: 457 nM
